Here are results for 17 compounds from ChEMBL document CHEMBL4342514, “Azole Based Acetohydrazide Derivatives of Cinnamaldehyde Target and Kill Candida albicans by Causing Cellular Apoptosis” (ACS Med Chem Lett, 2020).

Series [1] concerns Candida albicans. The series is described as follows: Antifungal activity against fluconazole-susceptible Candida albicans assessed as growth inhibition measured after 24 hrs by CLSI protocol based broth microdilution method. The class given is functional. A digest of the protocol:
(§1)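 C. albicans clinical isolates were tested: 8 fluconazole-susceptible and 3 fluconazole-resistant. Isolates were called resistant at a fluconazole MIC ≥8 μg/mL, per CLSI 2012 interpretive guidelines. Compounds were diluted to test concentrations in 1% DMSO, which served as the negative control. Fluconazole was the positive control. Values are means per group.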

In series [2] the test system is Candida albicans. In words: Fungicidal activity against fluconazole-susceptible Candida albicans assessed as growth inhibition by sub-culturing on Agar plate and incubated for 24 to 48 hrs. Format: functional. A digest of the protocol: as §1
A short description of series [3]: Hemolytic activity against horse erythrocytes at 4 to 125 ug/ml measured after 3 hrs by spectrophometric analysis. The class given is ADME, cell-based, Equus caballus, Erythrocyte. The settings on record: read-out: Activity. A digest of the protocol:
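Horse red blood cells exposed to compound. Hemolysis read as absorbance at 450 nm and expressed as % lysis relative to 1% Triton X-100, taken as 100% hemolysis.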

In series [4] the test system is Candida albicans. In words: Induction of apoptosis in Candida albicans SC5314 protoplasts assessed as late apoptotic cells at 1/2 MIC measured after 3 hrs by Annexin V-FITC/propidium iodide staining based flow cytometry (reference value: 0.06 +/- 0.01 %). Format: functional. (In flow cytometry, cells or beads pass a laser one at a time.)
The subject of series [5] is Candida albicans. The series is described as follows: Antifungal activity against Candida albicans SC5314 assessed as effect on fungal cell viability by measuring dead cells at MIC measured after 3 hrs by Muse cell analyzer (reference value: 1.4 %). The class given is functional. A digest of the protocol:
(§2)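 Candida albicans SC5314 cells at a density of 1 × 107 were exposed to each compound at its MIC. Live and dead cells were counted with the Muse Count & Viability kit. Untreated cells were the negative control and heat-killed cells the positive control. A cell size index was run in the same assay to separate cells from debris and non-nucleated cells.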

Series [6] deals with Candida albicans. The series is described as follows: Antifungal activity against Candida albicans SC5314 assessed as effect on fungal cell viability by measuring live cells at MIC measured after 3 hrs by Muse cell analyzer (reference value: 98.6 %). The class given is functional.
Series [7] deals with Candida albicans. In words: Antifungal activity against fluconazole-resistant Candida albicans assessed as growth inhibition measured after 24 hrs by CLSI protocol based broth microdilution method. Format: functional. The method, boiled down:
as §1
(In broth dilution the organism is exposed to a series of concentrations in liquid medium.)

Series [8] has as its system Candida albicans. In words: Induction of DNA damage in Candida albicans SC5314 assessed as apoptotic cells at 1/2 MIC measured after 3 hrs by TUNEL based confocal microscopy relative to control. Format: functional. The method, boiled down:
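SC5314 cells exposed to 1/2 MIC of compound, then TUNEL-labelled with fluorescent dUTP (Ex/Em 488/515 nm) and counterstained with Hoechst 33342 (Ex/Em 350/460 nm). Imaged by confocal laser scanning microscopy and scored as % TUNEL-positive nuclei against untreated control.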

In series [9] the test system is Candida albicans. In words: Fungicidal activity against fluconazole-resistant Candida albicans assessed as growth inhibition by sub-culturing on Agar plate and incubated for 24 to 48 hrs. The class given is functional. The method, boiled down:
as §1

Series [10] has as its system Candida albicans. The series is described as follows: Induction of apoptosis in Candida albicans SC5314 protoplasts assessed as viable cells at 1/2 MIC measured after 3 hrs by Annexin V-FITC/propidium iodide staining based flow cytometry (reference value: 96.3 %). The class given is functional.
For series [11], the system named is Candida albicans. The series is described as follows: Induction of apoptosis in Candida albicans SC5314 protoplasts assessed as necrotic cells at 1/2 MIC measured after 3 hrs by Annexin V-FITC/propidium iodide staining based flow cytometry (reference value: 0.15 +/- 0.03 %). The class given is functional.
Series [12] relates to Candida albicans. In words: Induction of apoptosis in Candida albicans SC5314 protoplasts assessed as early apoptotic cells at 1/2 MIC measured after 3 hrs by Annexin V-FITC/propidium iodide staining based flow cytometry (reference value: 3.47 +/- 0.26 %). Format: functional.
Series [13] relates to Candida albicans. The series is described as follows: Antifungal activity against Candida albicans SC5314 assessed as effect on fungal cell death at MIC measured after 3 hrs by Muse cell analyzer relative to control. The class given is functional. The method, boiled down:
as §2

The subject of series [14] is Candida albicans. The series is described as follows: Induction of DNA damage in Candida albicans SC5314 assessed as increase in TUNEL positive nuclei at 0.125 ug/ml measured after 3 hrs by TUNEL based confocal microscopy relative to control. The class given is functional. A digest of the protocol: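 SC5314 cells treated with 0.125 μg/mL amphotericin B, then TUNEL-labelled with fluorescent dUTP and counterstained with Hoechst 33342. Confocal microscopy scored TUNEL-positive (green) nuclei relative to untreated cells.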

Values after ≈ are worked out from the molar mass of the structure shown.

As to `C(=C\c1nn[nH]n1)/c1ccccc1`, in series [1], the minimum inhibitory concentration (MIC) (usually the least concentration at which growth counts as inhibited) is over 125 µg/mL. For the same compound, in series [2], the MFC (as a rule, the smallest concentration meeting the test's criterion for killing the fungus) is over 125 µg/mL.
As for `CCOC(=O)Cn1nnc(/C=C/c2ccccc2)n1`, the MIC in series [1] was over 125 µg/mL. For the same compound, the MFC in [2] was over 125 µg/mL.
With `COc1ccc(/C=N/NC(=O)Cn2nnc(/C=C/c3ccccc3)n2)cc1OC`, the hemolysis at 3 h in series [3] lay within 10 to 40%. Besides, the Activity in series [4] is recorded as 24.93%; in series [5], 55.2%; in series [6], 44.8%; in series [8], 25 - 55%; in series [10] it was 61.4%; in series [11] it was 4.55%. The Activity in [12] is 9.69%. Also, the values for the MIC in [1] and in [7] were 2 µg/mL (≈ 5.1 µM) and 4 µg/mL (≈ 10.2 µM), respectively. In addition, the MFC in series [2] and in [9] was 8 µg/mL (≈ 20.4 µM) in each case.
Regarding `CCOc1ccc(/C=N/NC(=O)Cn2nnc(/C=C/c3ccccc3)n2)cc1`, the hemolysis at 3 h in series [3] is 10 to 40%. Further, the Activity in series [4] is recorded as 27.92%; in series [5], 53.6%; in series [6], 46.4%; in series [8], 25 - 55%; in series [10], 59.9%; in series [11], 2.44%. For the same compound, the Activity in series [12] came out at 10.49%. Further, the MIC in [1] was determined as 4 µg/mL (≈ 10.6 µM); in series [7], 8 µg/mL (≈ 21.3 µM). Besides, the MFC in [2] and in series [9] was 8 µg/mL (≈ 21.3 µM) each time.
In the case of `O=C(Cn1nnc(/C=C/c2ccccc2)n1)N/N=C/c1cccc([N+](=O)[O-])c1`, the hemolysis at 3 h in series [3] is 10 to 40%. Moreover, the Activity in series [4] is given as 44.65%; in series [5], 70.4%; in [6], 29.6%; in series [8], 25 - 55%; in series [10], 35.3%; in [11], 11.7%. Moreover, the Activity in [12] was 8.23%. For the same compound, the MIC in [1] worked out at 0.25 µg/mL (≈ 0.662 µM); in [7], 0.5 µg/mL (≈ 1.32 µM). The MFC in series [2] and in series [9] was 1 µg/mL (≈ 2.65 µM) each time.
Take `O=C(Cn1nnc(/C=C/c2ccccc2)n1)N/N=C/c1ccccc1`: the MIC in series [1] and in [7] was 125 µg/mL (≈ 376 µM) in each case. Also, the MFC in series [2] was over 125 µg/mL.
For `O=C(Cn1nnc(/C=C/c2ccccc2)n1)N/N=C/c1ccc([N+](=O)[O-])cc1`, in series [3], the hemolysis at 3 h is 10 to 40%. The Activity in [4] is on record as 48.3%; in series [5], 77.2%; in series [6], 22.8%; in series [8], 25 - 55%; in series [10] it was 33.8%; in [11], 9.8%. The Activity in [13] was over 75%; in series [12], 8.21%. The MIC in series [1] is 0.125 µg/mL (≈ 0.331 µM); in series [7] it was 0.5 µg/mL (≈ 1.32 µM). The MFC in series [2] and in series [9] was 1 µg/mL (≈ 2.65 µM) each time.
In the case of `Cc1ccc(/C=N/NC(=O)Cn2nnc(/C=C/c3ccccc3)n2)cc1`, the hemolysis at 3 h in [3] lay in the range of 10 to 40%. The Activity in series [4] was 15.6%; in series [5], 44.2%; in [6] it was 55.8%; in [8], 25 - 55%; in series [10], 71.3%; in [11], 3.7%. In [12], the Activity was found to be 10.18%. Moreover, the MIC in series [1] and in series [7] was 16 µg/mL (≈ 46.2 µM) throughout. Also, the MFC in [2] and in series [9] was 16 µg/mL (≈ 46.2 µM) in each case.
For the compound `O=C(Cn1nnc(/C=C/c2ccccc2)n1)N/N=C/c1ccccc1Cl`, the MIC in series [1] turned out to be 64 µg/mL (≈ 174 µM); in [7], 125 µg/mL (≈ 341 µM). The MFC in series [2] is over 125 µg/mL.
With `NNC(=O)Cn1nnc(/C=C/c2ccccc2)n1`, the MIC in series [1] was over 125 µg/mL. In addition, the minimum fungicidal concentration (MFC) in series [2] was over 125 µg/mL.
Take `O=C(Cn1nnc(/C=C/c2ccccc2)n1)N/N=C/c1ccccc1[N+](=O)[O-]`: the hemolysis at 3 h in series [3] fell in the range of 10 to 40%. The Activity in series [4] is 36.34%; in [5], 59.6%; in series [6] it was 40.4%; in series [8], 25 - 55%; in series [10] it was 48.3%; in series [11], 1.98%. The Activity in series [12] is 13.37%. In addition, the MIC in series [1] and in series [7] was 0.5 µg/mL (≈ 1.32 µM) in each case. The MFC in series [2] and in series [9] was 4 µg/mL (≈ 10.6 µM) in each case.
For the compound `COc1ccc(/C=N/NC(=O)Cn2nnc(/C=C/c3ccccc3)n2)cc1`, in series [3], the hemolysis at 3 h is 10 to 40%. Also, the Activity in [4] is recorded as 23.6%; in series [5], 47.7%; in series [6], 52.3%; in [8], 25 - 55%; in series [10], 60.9%; in series [11], 1.78%. Also, the Activity in series [12] turned out to be 13.9%. Besides, the MIC in series [1] and in series [7] was 8 µg/mL (≈ 22.1 µM) throughout. In addition, the MFC turned out to be 8 µg/mL (≈ 22.1 µM) in series [2] and 16 µg/mL (≈ 44.2 µM) in series [9].
For `O=C(Cn1nnc(/C=C/c2ccccc2)n1)N/N=C/c1ccc(Cl)cc1`, the MIC in series [1] and in series [7] was 64 µg/mL (≈ 174 µM) in each case. Besides, the MFC in series [2] is over 125 µg/mL.
Take `O/N=C/C=C/c1ccccc1`: the MIC in [1] was over 125 µg/mL. Besides, in [2], the MFC is over 125 µg/mL.
In the case of `C[C@@H]1[C@H](O)[C@@H](C)/C=C/C=C/C=C/C=C/C=C/C=C/C=C/[C@H](O[C@@H]2O[C@H](C)[C@@H](O)[C@H](N)[C@@H]2O)C[C@@H]2O[C@](O)(C[C@@H](O)C[C@@H](O)[C@H](O)CC[C@@H](O)C[C@@H](O)CC(=O)O[C@H]1C)C[C@H](O)[C@H]2C(=O)O` [AMPHOTERICIN B], the Activity in series [14] is recorded as over 90%.
As for `N#C/C=C/c1ccccc1` [CINNAMONITRILE], the MIC in series [1] and in series [7] was over 125 µg/mL each time. Moreover, the MFC in series [2] and in series [9] was over 125 µg/mL each time.
For the compound `OC(Cn1cncn1)(Cn1cncn1)c1ccc(F)cc1F` [FLUCONAZOLE], the MIC in series [1] came out at 0.25 µg/mL (≈ 0.816 µM); in series [7] it was 16 µg/mL (≈ 52.2 µM).
